Test results: ChEMBL document CHEMBL1157562, “Piperazinyl glutamate pyridines as potent orally bioavailable P2Y12 antagonists for inhibition of platelet aggregation” (J Med Chem, 2010)

Assays:
P2Y purinoceptor 12 = P2Y purinoceptor 12 (Homo sapiens, UniProt Q9H244); assay: Displacement of [33P]ADP from human recombinant P2Y12 receptor expressed in CHO cells; type: cell-based
Outline: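 Washed membranes from CHO cells expressing synthetic human P2Y12, incubated 1 h at room temperature with 0.2 nM 33P-MeSADP in 50 mM Tris/100 mM NaCl/1 mM EDTA. Compound was tested as a 7-point 3-fold series in triplicate. Nonspecific binding was defined with 300 nM 2-MeSADP, followed by filtration.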

[1] = Antiplatelet aggregation activity against adenosine diphosphate-induced human platelet rich plasma assessed as inhibition of platelet aggregation by turbidimetric method; type: functional; details: Homo sapiens, Platelet, Plasma
Outline: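 Human PRP, prepared by two-step centrifugation and adjusted to 330 000 platelets/μL with PPP. Compound was preincubated 5 min at 37 °C in 0.5% DMSO, then 20 μM ADP was added. OD626 was read kinetically for 15 min at 37 °C with mixing between reads.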

Platelet = assay: Relative potency, ratio of IC50 for drug to IC50 for AZD-6140 for platelet aggregation in human platelet rich plasma; type: functional
[2] = Clearance in Sprague-Dawley rat at 2 mg/kg, iv and 5 mg/kg, po; type: ADME, organism-based; details: in vivo
Outline: (§1)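 Rats received 2 mg/kg iv infusion or 5 mg/kg po, in 50% PEG400/40% PBS/10% ethanol.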

[3] = Volume of distribution at steady state in Sprague-Dawley rat at 2 mg/kg, iv and 5 mg/kg, po; type: ADME, organism-based; details: in vivo, read-out: Vdss; outline: as §1
[4] = Half life in Sprague-Dawley rat at 2 mg/kg, iv and 5 mg/kg, po; type: ADME, organism-based; details: in vivo; outline: as §1

Sequence of P2Y purinoceptor 12 (Q9H244 whole entry): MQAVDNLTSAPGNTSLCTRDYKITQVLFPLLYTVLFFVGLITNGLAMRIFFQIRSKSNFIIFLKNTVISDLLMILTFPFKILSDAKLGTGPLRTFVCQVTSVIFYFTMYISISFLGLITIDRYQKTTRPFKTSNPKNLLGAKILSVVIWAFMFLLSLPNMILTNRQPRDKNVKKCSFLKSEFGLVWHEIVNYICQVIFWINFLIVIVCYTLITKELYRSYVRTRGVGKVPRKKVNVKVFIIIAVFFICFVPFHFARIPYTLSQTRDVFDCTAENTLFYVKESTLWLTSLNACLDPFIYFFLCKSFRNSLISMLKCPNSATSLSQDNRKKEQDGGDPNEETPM

SMILES | Ki (P2Y purinoceptor 12) [nM] | IC50 [1] [nM] | clearance [2] [mL/min/kg] | Vd [3] [L/kg] | half-life [4] [min] | Ratio IC50 (Platelet)
CCCCCOC(=O)N1CCN(C(=O)[C@H](CCC(=O)O)NC(=O)c2cc(N3CCC(N(C)C)CC3)cc(-c3ccccc3)n2)CC1 | 22 | 1800 | 81 | 2.3 | 18 | 2.1
CCCCCOC(=O)N1CCN(C(=O)[C@H](CCC(=O)O)NC(=O)c2cc(N3CCC(CN(C)C)CC3)cc(-c3ccccc3)n2)CC1 | – | – | 92 | 2.1 | 18 | 1.3
CCCCCOC(=O)N1CCN(C(=O)[C@H](CCC(=O)O)NC(=O)c2cc(N3CCC(N)CC3)cc(-c3ccccc3)n2)CC1 | 17 | 1100 | 32 | 0.38 | 6 | 1.2
CCCCCOC(=O)N1CCN(C(=O)[C@H](CCC(=O)O)NC(=O)c2cc(OC(=O)N3CCOCC3)cc(-c3ccccc3)n2)CC1 | 4.8 | 1700 | 220 | 31 | 96 | 0.99
CCCCCOC(=O)N1CCN(C(=O)[C@H](CCC(=O)O)NC(=O)c2cc(C(=O)N3CCC(N(C)C)CC3)cc(-c3ccccc3)n2)CC1 | 5.4 | 580 | 37 | 0.77 | 12 | 1
CCCCCOC(=O)N1CCN(C(=O)[C@H](CCC(=O)O)NC(=O)c2cc(OC(=O)N(C)CC3CCOCC3)cc(-c3ccccc3)n2)CC1 | 45 | 470 | 109 | 8.6 | 78 | 0.82
CCCCCOC(=O)N1CCN(C(=O)[C@H](CCC(=O)O)NC(=O)c2cc(OCC3CCN(C)CC3)cc(-c3ccccc3)n2)CC1 | 5.3 | 330 | 130 | 6.9 | 36 | 0.62
CCCCCOC(=O)N1CCN(C(=O)[C@H](CCC(=O)O)NC(=O)c2cc(N3CCC(N4CCCC4)CC3)cc(-c3ccccc3)n2)CC1 | 9 | 1200 | 52 | 7.3 | 96 | 0.57
CCCCCOC(=O)N1CCN(C(=O)[C@H](CCC(=O)O)NC(=O)c2cc(C(=O)N3CCC(OC)CC3)cc(-c3ccccc3)n2)CC1 | 3.2 | 460 | 54 | 1.2 | 15 | 0.99
CCCCCOC(=O)N1CCN(C(=O)[C@H](CCC(=O)O)NC(=O)c2cc(NC(=O)OCC3CCNCC3)cc(-c3ccccc3)n2)CC1 | 1.7 | 5800 | – | – | – | 3.7
CCCCOC(=O)N1CCN(C(=O)[C@H](CCC(=O)O)NC(=O)c2cc(OC(=O)N3CCC(OCC)CC3)cc(-c3ccccc3)n2)CC1 | 2.1 | 1000 | – | – | – | 1.2
CCCCCOC(=O)N1CCN(C(=O)[C@H](CCC(=O)O)NC(=O)c2cc(OCC3CCN(C(=O)OCC)CC3)cc(-c3ccccc3)n2)CC1 | 1.3 | 7400 | – | – | – | 5.1
CCCCCOC(=O)N1CCN(C(=O)[C@H](CCC(=O)O)NC(=O)c2cc(OC(=O)N3CCCC3)cc(-c3ccccc3)n2)CC1 | 7.7 | 1800 | 46 | 2.3 | 36 | 1

Continued by falling Ki (P2Y purinoceptor 12), values first:

Ki (P2Y purinoceptor 12) [nM] | IC50 [1] [nM] | clearance [2] [mL/min/kg] | Vd [3] [L/kg] | half-life [4] [min] | SMILES | Ratio IC50 (Platelet)
112 | 29000 | 34 | 1.3 | 24 | CCOC(=O)N1CCN(C(=O)[C@H](CCC(=O)O)NC(=O)c2cc(N3CCCCC3)cc(-c3ccccc3)n2)CC1 | 34
94 | 31000 | – | – | – | CCOC(=O)N1CCN(C(=O)[C@H](CCC(=O)O)NC(=O)c2cc(OCC)cc(-c3ccccc3)n2)CC1 | 44
39 | 25000 | 58 | 3.4 | 42 | CCOC(=O)N1CCN(C(=O)[C@H](CCC(=O)O)NC(=O)c2cc(N3CCOCC3)cc(-c3ccccc3)n2)CC1 | 22
22 | 1100 | 96 | 9.2 | 66 | CCCCCOC(=O)N1CCN(C(=O)[C@H](CCC(=O)O)NC(=O)c2cc(CCCN(CC)CC)cc(-c3ccccc3)n2)CC1 | 1.6
12 | 1000 | 112 | 5.6 | 36 | CCCCCOC(=O)N1CCN(C(=O)[C@H](CCC(=O)O)NC(=O)c2cc(CCCNCC(C)C)cc(-c3ccccc3)n2)CC1 | 1.5
11 | 9300 | – | – | – | CCCCCOC(=O)N1CCN(C(=O)[C@H](CCC(=O)O)NC(=O)c2cc(NC(=O)OCC)cc(-c3ccccc3)n2)CC1 | 15
9.9 | 1700 | 94 | 5.2 | 38.4 | CCCCCOC(=O)N1CCN(C(=O)[C@H](CCC(=O)O)NC(=O)c2cc(OC3CCN(CCOC)CC3)cc(-c3ccccc3)n2)CC1 | 1.7
6.1 | 4600 | – | – | – | CCCCCOC(=O)N1CCN(C(=O)[C@H](CCC(=O)O)NC(=O)c2cc(C(=O)NCCCOC)cc(-c3ccccc3)n2)CC1 | 12
5.5 | 380 | 63 | 3.4 | 36 | CCCCCOC(=O)N1CCN(C(=O)[C@H](CCC(=O)O)NC(=O)c2cc(OCC3CCN(C(C)C)CC3)cc(-c3ccccc3)n2)CC1 | 0.5
5.3 | 550 | 141 | 10.9 | 53.4 | CCCCCOC(=O)N1CCN(C(=O)[C@H](CCC(=O)O)NC(=O)c2cc(OCC3CCN(CCOC)CC3)cc(-c3ccccc3)n2)CC1 | 0.73
4.5 | 820 | 62 | 1.3 | 12 | CCCCCOC(=O)N1CCN(C(=O)[C@H](CCC(=O)O)NC(=O)c2cc(OCC3CCNCC3)cc(-c3ccccc3)n2)CC1 | 0.82
4.5 | 3500 | – | – | – | CCCCCOC(=O)N1CCN(C(=O)[C@H](CCC(=O)O)NC(=O)c2cc(OCC3CCN(C(=O)C(F)(F)F)CC3)cc(-c3ccccc3)n2)CC1 | 4.8
4.4 | 710 | 51 | 1.1 | 14.4 | CCCCCOC(=O)N1CCN(C(=O)[C@H](CCC(=O)O)NC(=O)c2cc(C(=O)N3CCOCC3)cc(-c3ccccc3)n2)CC1 | 1
3.6 | 1800 | 36 | 0.58 | 12 | CCCCCOC(=O)N1CCN(C(=O)[C@H](CCC(=O)O)NC(=O)c2cc(OC3CCN(C(C)=O)CC3)cc(-c3ccccc3)n2)CC1 | 1.8
1 | 1300 | 38 | 3.2 | 60 | CCCCCOC(=O)N1CCN(C(=O)[C@H](CCC(=O)O)NC(=O)c2cc(CCCN(C)C)cc(-c3ccccc3)n2)CC1 | 1.3
